Source: ChEMBL document CHEMBL2040843, “Synthesis and in vitro stability of nucleoside 5'-phosphonate derivatives” (Eur J Med Chem, 2012)
Calls of active or inactive are those of the source. The calls are words filed in the database; no cut-off is given here.

What was measured:
Platelet = experiment: Induction of platelets aggregation in human platelet rich plasma at 10^-4 M after 3 mins by light transmission aggregometry analysis; assay type: functional, cell-free
Summary of the method: (§1)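 PRP from citrated whole blood (9:1) of healthy volunteers taken 2 h after an acetylsalicylic acid tablet; centrifuged 150g, 21 °C, 10 min. Pre-warmed PRP at 37 °C with test agent (10^-4 M) or vehicle; aggregation triggered with 10^-6 M ADP; shape change and aggregation followed 3 min by light transmission aggregometry.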

Blood = experiment: (§2) Metabolic stability in human whole blood assessed as compound degradation after 6 hrs by HPLC analysis; assay type: ADME, tissue-based; conditions: blood, 6 h
Summary of the method: (§3)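 Compound from 10^-2 M DMSO stock incubated at 50 μM final in whole blood from healthy subjects (3 mL) at 37 °C for intervals up to 360 min. Remaining parent quantified by reversed-phase HPLC, peak areas against external standards; semilogarithmic regression for first-order kinetics; mean ± SD of three independent experiments.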

Liver [1] = experiment: (§4) Metabolic stability in Wistar rat liver homogenates assessed as compound degradation at 50 uM after 6 hrs by HPLC analysis; assay type: ADME, tissue-based; conditions: tissue homogenate, 6 h, 50 µM
Summary of the method: (§5)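 Male Wistar rat liver washed in ice-cold saline, homogenized in 50 mM Tris-HCl pH 7.4 (4 mL/g); 2000 × g, 10 min, 4 °C supernatant stored −80 °C. Compound from 10^-2 M DMSO stock incubated at 50 μM final, 37 °C, up to 360 min; HPLC with external-standard peak areas. First-order kinetics from semilogarithmic plots; mean ± SD of three independent experiments.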

[2] = Antiplatelet activity against human platelets assessed as inhibition of ADP-induced platelet aggregation at 10^-4 M after 3 mins by light transmission aggregometry analysis; assay type: functional; conditions: 0.05 h; summary of the method: as §1
[3] = Half life in Wistar rat liver homogenates at 50 uM by HPLC analysis; assay type: ADME, tissue-based; summary of the method: as §5
Liver [4] = experiment: Metabolic stability in Wistar rat liver homogenates assessed as increase in guanine formation by HPLC analysis; assay type: ADME, tissue-based; conditions: tissue homogenate
Summary of the method: (§6)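 Supernatant of male Wistar rat liver homogenate (Tris-HCl 50 mM, pH 7.4; 2000 × g) incubated at 37 °C with 50 μM compound up to 360 min. Guanine measured by RP18 HPLC, water/acetonitrile 99:1 with 0.01 M H3PO4, 0.8 mL/min, external-standard peak areas.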

Liver [5] = experiment: Drug degradation in Wistar rat liver homogenates assessed as increase in guanine formation by HPLC analysis; assay type: ADME, tissue-based; conditions: tissue homogenate; summary of the method: as §6
[6] = as §2; assay type: ADME, tissue-based; conditions: whole blood, read-out: Drug degradation; summary of the method: as §3
[7] = as §4; assay type: ADME, tissue-based; conditions: Wistar, liver homogenates, read-out: Drug degradation; summary of the method: as §5

| SMILES | Activity (Platelet) | other results |
| --- | --- | --- |
| CCOP(=O)(CC(=O)OC[C@H]1O[C@@H](n2cnc3c(=O)[nH]cnc32)[C@H](O)[C@@H]1O)OCC | inactive | – |
| O=C(CP(=O)(O)O)NC[C@H]1O[C@@H](n2cnc3c(=O)[nH]cnc32)[C@H](O)[C@@H]1O | inactive | – |
| Nc1ncnc2c1ncn2[C@@H]1O[C@H](COC(=O)CP(=O)(O)O)[C@@H](O)[C@H]1O [ADENOSINE PHOSPHONOACETIC ACID] | inactive | Stability (Blood): Stable; Stability (Liver [1]): Stable; inhibition at 100 µM [2]: ≤ 70% |
| Nc1nc2c(ncn2[C@@H]2O[C@H](CO)[C@@H](O)[C@H]2O)c(=O)[nH]1 [GUANOSINE] | – | half-life at 50 µM [3]: 0.00403 h; Stability (Liver [4]): Unstable |
| CCOP(=O)(CC(=O)OCCOCn1cnc2c(N)ncnc21)OCC | inactive | – |
| CCOP(=O)(CC(=O)NC[C@H]1O[C@@H](n2cnc3c(N)ncnc32)[C@H](O)[C@@H]1O)OCC | inactive | – |
| Nc1nc2c(ncn2[C@@H]2O[C@H](COC(=O)CP(=O)(O)O)[C@@H](O)[C@H]2O)c(=O)[nH]1 | inactive | – |
| Nc1ncnc2c1ncn2[C@@H]1O[C@H](CNC(=O)CP(=O)(O)O)[C@@H](O)[C@H]1O | inactive | – |
| CCOP(=O)(CC(=O)NC[C@H]1O[C@@H](n2cnc3c(=O)[nH]cnc32)[C@H](O)[C@@H]1O)OCC | inactive | – |
| CCOP(=O)(CC(=O)OC[C@H](CO)O[C@H](CO)n1cnc2c(N)ncnc21)OCC | inactive | – |
| CC(C)C(=O)Nc1nc2c(ncn2[C@@H]2O[C@H](COC(=O)CP(=O)(O)O)[C@@H](O)[C@H]2O)c(=O)[nH]1 | inactive | – |
| CCOP(=O)(CC(=O)NC[C@H](CO)O[C@H](CO)n1cnc2c(N)ncnc21)OCC | inactive | – |
| CCOP(=O)(CC(=O)OC[C@H]1O[C@@H](n2c(SC)nc3c(N)ncnc32)[C@H](O)[C@@H]1O)OCC | inactive | – |
| CCOP(=O)(CC(=O)OC[C@H]1O[C@@H](n2cnc3c(N)ncnc32)[C@H](O)[C@@H]1O)OCC | inactive | – |
| CCOP(=O)(O)CC(=O)OCCOCn1cnc2c(N)ncnc21 | inactive | Stability (Blood): Stable; Stability (Liver [1]): Stable; inhibition at 100 µM [2]: ≤ 70% |
| CCOP(=O)(CC(=O)OC[C@H]1O[C@@H](n2cnc3c(=O)[nH]c(NC(=O)C(C)C)nc32)[C@H](O)[C@@H]1O)OCC | inactive | – |
| CCOP(=O)(CC(=O)OC[C@H]1O[C@@H](n2cnc3c(=O)[nH]c(N)nc32)[C@H](O)[C@@H]1O)OCC | inactive | Drug degradation (Liver [5]): Active; half-life at 50 µM [3]: 2.33 h; metabolised at 6 h [6]: 20%; metabolised at 6 h, 50 µM [7]: 80%; inhibition at 100 µM [2]: ≤ 70% |
